Reference: ChEMBL document CHEMBL3414472, “Synthesis, SAR, and series evolution of novel oxadiazole-containing 5-lipoxygenase activating protein inhibitors: discovery of 2-[4-(3-{(r)-1-[4-(2-amino-pyrimidin-5-yl)-phenyl]-1-cyclopropyl-ethyl}-[1,2,4]oxadiazol-5-yl)-pyrazol-1-yl]-N,N-dimethyl-acetamide (BI 665915)” (J Med Chem, 2015)
≈ marks a conversion by molar mass, not a printed value.

Assays:
[1] = target: T1, Arachidonate 5-lipoxygenase-activating protein (Homo sapiens, UniProt P20292); assay: Inhibition of FLAP in calcimycin-stimulated human whole blood assessed as inhibition of LTB4 synthesis preincubated for 15 mins followed by calcimycin stimulation measured after 30 mins
T1 sequence (P20292 whole entry): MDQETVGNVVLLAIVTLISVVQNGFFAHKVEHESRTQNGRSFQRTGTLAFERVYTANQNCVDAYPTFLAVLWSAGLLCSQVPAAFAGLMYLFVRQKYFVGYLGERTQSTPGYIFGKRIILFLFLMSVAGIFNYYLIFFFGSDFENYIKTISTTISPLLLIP
Outline: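 Heparinized human volunteer blood preincubated with compound 15 min at 37 °C, 5 % CO2; calcimycin 100 µM final, 30 min at 37 °C; spun 2000 rpm 5 min at 4 °C. Supernatant LTB4 measured by HTRF competition (LTB4-XL665 plus anti-LTB4 cryptate, 2 h room temperature). Geometric mean (n ≥ 3) of duplicate 10-point curves.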

hERG (KCNH2) = hERG (KCNH2) (Homo sapiens, UniProt Q12809); assay: Inhibition of human ERG expressed in HEK293 cells assessed as change in tail current at 11 uM by manual patch clamp assay relative to control; format: cell-based; details: HEK293 cells that express hERG
hERG (KCNH2), sequence (Q12809 whole entry, the tested form may be a part): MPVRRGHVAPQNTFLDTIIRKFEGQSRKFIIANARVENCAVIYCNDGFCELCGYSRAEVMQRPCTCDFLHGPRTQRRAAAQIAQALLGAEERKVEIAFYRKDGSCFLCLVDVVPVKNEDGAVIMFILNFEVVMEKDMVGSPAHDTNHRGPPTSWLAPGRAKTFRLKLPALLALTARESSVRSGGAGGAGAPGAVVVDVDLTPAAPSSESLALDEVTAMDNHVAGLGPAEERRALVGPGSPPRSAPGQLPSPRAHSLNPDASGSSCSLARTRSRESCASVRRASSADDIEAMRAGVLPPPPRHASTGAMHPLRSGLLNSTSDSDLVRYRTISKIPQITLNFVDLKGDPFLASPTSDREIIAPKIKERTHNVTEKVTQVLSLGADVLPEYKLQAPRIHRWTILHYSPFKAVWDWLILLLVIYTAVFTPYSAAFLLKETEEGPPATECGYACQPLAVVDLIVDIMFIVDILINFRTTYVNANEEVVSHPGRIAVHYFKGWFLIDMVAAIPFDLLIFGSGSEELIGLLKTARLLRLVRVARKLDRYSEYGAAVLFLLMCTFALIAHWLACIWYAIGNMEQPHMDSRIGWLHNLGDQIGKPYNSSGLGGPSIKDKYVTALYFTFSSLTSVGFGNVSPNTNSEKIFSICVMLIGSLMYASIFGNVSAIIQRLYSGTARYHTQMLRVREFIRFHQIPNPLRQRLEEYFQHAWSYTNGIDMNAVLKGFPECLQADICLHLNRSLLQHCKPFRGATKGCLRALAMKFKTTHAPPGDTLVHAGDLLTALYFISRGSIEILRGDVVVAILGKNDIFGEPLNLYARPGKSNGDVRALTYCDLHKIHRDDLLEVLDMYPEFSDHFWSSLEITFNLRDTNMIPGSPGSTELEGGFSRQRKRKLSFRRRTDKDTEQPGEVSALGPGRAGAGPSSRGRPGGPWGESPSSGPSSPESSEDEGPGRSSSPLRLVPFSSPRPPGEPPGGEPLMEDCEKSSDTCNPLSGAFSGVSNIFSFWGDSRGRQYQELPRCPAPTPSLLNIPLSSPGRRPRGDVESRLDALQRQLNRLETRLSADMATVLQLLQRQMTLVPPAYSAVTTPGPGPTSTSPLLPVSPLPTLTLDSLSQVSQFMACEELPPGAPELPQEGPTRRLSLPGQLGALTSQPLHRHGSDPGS
Outline: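 Whole-cell manual patch clamp on HEK293 cells stably expressing human ERG, at room temperature (20-22 °C) in a perfusion chamber. Change in hERG tail current amplitude during the hyperpolarizing step measured with escalating compound concentrations.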

[2] = Aqueous equilibrium solubility of the compound in crystalline form in citric acid/disodium phosphate buffer at pH 6.8 after 24 hrs of rotation by HPLC analysis; format: physicochemical
Outline: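 Saturated solution of crystalline material in citric acid/disodium phosphate buffer pH 6.8 rotated 24 h; after centrifugation and filtration, dissolved concentration measured by HPLC.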

Cytochrome P450 2C9 [3] = target: T2, Cytochrome P450 2C9 (Homo sapiens, UniProt P11712); assay: Inhibition of CYP2C9 in human liver microsomes using dichlofenac as substrate preincubated for 10 mins followed by NADPH addition measured after 6 mins; format: ADME
T2 sequence (P11712 whole entry): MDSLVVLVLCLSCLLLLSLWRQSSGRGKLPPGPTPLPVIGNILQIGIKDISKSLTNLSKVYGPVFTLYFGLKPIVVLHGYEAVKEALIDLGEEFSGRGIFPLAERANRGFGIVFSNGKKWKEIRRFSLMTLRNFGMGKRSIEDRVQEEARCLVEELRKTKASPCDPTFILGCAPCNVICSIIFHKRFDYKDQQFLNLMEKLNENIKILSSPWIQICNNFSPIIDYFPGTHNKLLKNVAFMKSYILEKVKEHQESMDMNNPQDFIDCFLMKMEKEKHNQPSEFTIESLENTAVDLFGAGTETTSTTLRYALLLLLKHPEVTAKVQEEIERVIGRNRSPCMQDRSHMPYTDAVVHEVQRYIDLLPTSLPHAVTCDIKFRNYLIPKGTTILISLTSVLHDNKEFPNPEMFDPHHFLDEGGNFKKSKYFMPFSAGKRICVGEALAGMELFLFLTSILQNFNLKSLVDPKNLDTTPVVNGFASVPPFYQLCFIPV
Outline: (§1)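 Human liver microsomes (0.05 mg/mL protein) with cocktail substrates: 4 µM diclofenac (2C9), 3 µM dextromethorphan (2D6), 2.5 µM midazolam (3A4). Compound in 0.1 M potassium phosphate pH 7.4 preincubated 10 min at 37 °C; NADPH added, reaction 6 min at 37 °C.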

Cytochrome P450 3A4 [4] = target: T3, Cytochrome P450 3A4 (Homo sapiens, UniProt P08684); assay: Inhibition of CYP3A4 in human liver microsomes using midazolam as substrate preincubated for 10 mins followed by NADPH addition measured after 6 mins; format: ADME; outline: as §1
T3 sequence (P08684 whole entry): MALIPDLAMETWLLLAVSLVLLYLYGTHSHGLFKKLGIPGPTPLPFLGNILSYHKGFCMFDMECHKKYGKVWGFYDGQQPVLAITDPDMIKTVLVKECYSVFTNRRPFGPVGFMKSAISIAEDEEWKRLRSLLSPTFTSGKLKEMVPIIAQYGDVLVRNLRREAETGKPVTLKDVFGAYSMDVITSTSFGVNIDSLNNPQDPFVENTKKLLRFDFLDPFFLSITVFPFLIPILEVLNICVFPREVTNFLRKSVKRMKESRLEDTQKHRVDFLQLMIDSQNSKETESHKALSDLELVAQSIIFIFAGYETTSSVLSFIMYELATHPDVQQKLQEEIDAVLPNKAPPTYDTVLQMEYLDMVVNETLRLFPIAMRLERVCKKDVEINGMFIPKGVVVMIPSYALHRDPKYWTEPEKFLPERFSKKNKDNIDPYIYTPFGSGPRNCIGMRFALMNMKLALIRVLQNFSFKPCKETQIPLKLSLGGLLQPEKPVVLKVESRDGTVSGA

Cytochrome P450 2D6 [5] = target: T4, Cytochrome P450 2D6 (Homo sapiens, UniProt P10635); assay: Inhibition of CYP2D6 in human liver microsomes using dextromethorphan as substrate preincubated for 10 mins followed by NADPH addition measured after 6 mins; format: ADME; outline: as §1
T4 sequence (P10635 whole entry): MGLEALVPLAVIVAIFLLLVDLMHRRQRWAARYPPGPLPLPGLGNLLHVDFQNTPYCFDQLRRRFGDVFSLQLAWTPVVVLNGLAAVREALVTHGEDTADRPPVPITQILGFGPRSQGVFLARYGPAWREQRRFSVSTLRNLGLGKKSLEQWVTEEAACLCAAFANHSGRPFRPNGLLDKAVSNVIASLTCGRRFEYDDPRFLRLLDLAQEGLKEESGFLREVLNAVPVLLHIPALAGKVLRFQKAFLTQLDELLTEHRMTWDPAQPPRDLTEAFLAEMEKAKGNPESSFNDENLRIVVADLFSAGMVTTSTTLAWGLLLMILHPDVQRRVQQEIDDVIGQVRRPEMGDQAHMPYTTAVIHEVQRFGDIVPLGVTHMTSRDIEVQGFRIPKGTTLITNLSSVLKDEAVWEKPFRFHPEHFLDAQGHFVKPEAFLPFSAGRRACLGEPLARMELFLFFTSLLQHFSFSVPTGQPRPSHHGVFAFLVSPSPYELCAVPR

Cytochrome P450 2D6 [6] = target: T4, Cytochrome P450 2D6; assay: Inhibition of CYP2D6 in human liver microsomes using dextromethorphan as substrate at 30 uM preincubated for 10 mins followed by NADPH addition measured after 6 mins; format: ADME; details: 0.1 h
Cytochrome P450 2C9 [7] = target: T2, Cytochrome P450 2C9; assay: Inhibition of CYP2C9 in human liver microsomes using dichlofenac as substrate at 30 uM preincubated for 10 mins followed by NADPH addition measured after 6 mins; format: ADME; details: 0.1 h
[8] = target: T1, Arachidonate 5-lipoxygenase-activating protein; assay: Displacement of [125I]-L-691831 from human FLAP expressed in insect SF9 cell membranes after 2 hrs by Topcount analysis
[9] = Metabolic stability in human liver microsomes at 1 uM preincubated for 10 mins followed by NADPH addition measured over 60 mins by LC/MS analysis relative to hepatic blood flow; format: ADME; details: read-out: Stability
Outline: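 Human liver microsomes (1 mg/mL protein) with test compound at 1 µM, preincubated 10 min at 37 °C before adding NADPH. Remaining compound followed over a 0–60 min time course, as duplicate 8-timepoint curves. The slope of ln(% remaining) against time gives clearance, expressed as percent of hepatic blood flow.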

Cytochrome P450 3A4 [10] = target: T3, Cytochrome P450 3A4; assay: Inhibition of CYP3A4 in human liver microsomes using midazolam as substrate at 30 uM preincubated for 10 mins followed by NADPH addition measured after 6 mins; format: ADME; details: 0.1 h
[11] = target: T5, Arachidonate 5-lipoxygenase-activating protein (Mus musculus, UniProt P30355); assay: Inhibition of FLAP in calcimycin-stimulated mouse whole blood assessed as inhibition of LTB4 synthesis preincubated for 15 mins followed by calcimycin stimulation measured after 30 mins
T5 sequence (P30355 whole entry): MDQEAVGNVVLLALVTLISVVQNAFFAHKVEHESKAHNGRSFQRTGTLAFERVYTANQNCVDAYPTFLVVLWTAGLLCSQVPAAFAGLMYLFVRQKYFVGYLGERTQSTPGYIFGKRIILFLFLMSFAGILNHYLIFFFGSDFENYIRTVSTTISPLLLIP
Outline: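 Mouse whole blood run by the same protocol as the human whole blood LTB4 assay (compound 15 min at 37 °C, 100 µM final calcimycin 30 min, HTRF LTB4 read-out). Geometric mean (n ≥ 3) of duplicate 8-point curves.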

| IC50 [1] | SMILES | further results |
| --- | --- | --- |
| 2100 nM | Nc1ncc(-c2ccc(C3(c4noc(-c5c[nH]nn5)n4)CCC3)cc2)cn1 |  |
| 91 nM | Cn1cc(-c2nc([C@@](C)(c3ccc(-c4cnc(N)nc4)cc3)C3CCC3)no2)cn1 |  |
|  | CC(C)(O)Cn1cc(-c2nc(C3(c4ccc(-c5cnc(N)nc5)cc4)CCC3)no2)cn1 | inhibition at 11 µM (hERG (KCNH2)): 51%; solubility thermodynamic at 24 h [2]: 3.1 µg/mL (≈ 7.18 µM); IC50 (Cytochrome P450 2C9 [3]): 6000 nM; IC50 (Cytochrome P450 3A4 [4]): > 30000 nM; IC50 (Cytochrome P450 2D6 [5]): 3000 nM |
| 250 nM | Nc1ncc(-c2ccc(C3(c4noc(-c5cccnc5)n4)CCC3)cc2)cn1 |  |
| 81 nM | CN(C)C(=O)Cn1cc(-c2nc(C3(c4ccc(-c5cnc(N)nc5)cc4)CCC3)no2)cn1 | inhibition (INH) (Cytochrome P450 2D6 [6]): Not Active; inhibition (INH) (Cytochrome P450 2C9 [7]): Not Active; IC50 [8]: 3.6 nM; solubility thermodynamic at 24 h [2]: 20 µg/mL (≈ 45 µM) |
| 470 nM | Nc1ncc(-c2ccc(C3(c4noc(-c5ccccc5)n4)CCC3)cc2)cn1 |  |
| 460 nM | CCNc1nc(C2(c3ccc(-c4cnc(N)nc4)cc3)CCC2)no1 |  |
| 66 nM | CN(C)C(=O)Cn1cc(-c2nc([C@@](C)(c3ccc(-c4ccc(N)nc4)cc3)C3CC3)no2)cn1 |  |
| 190 nM | CC(C)C(c1ccc(-c2cnc(N)nc2)cc1)c1noc(-c2cnn(C)c2)n1 (racemic) |  |
| > 50000 nM | CC(C)Nc1ncc(-c2ccc([C@](C)(c3noc(-c4cnn(CC(=O)N(C)C)c4)n3)C3CC3)cc2)cn1 | IC50 [8]: > 1000 nM |
| > 5000 nM | CS(=O)(=O)Nc1nc(C2(c3ccc(-c4cnc(N)nc4)cc3)CCC2)no1 |  |
| 200 nM | Nc1ncc(-c2ccc(C3(c4noc(-c5cscn5)n4)CCC3)cc2)cn1 |  |
| 400 nM | Nc1ncc(-c2ccc(C3(c4noc(-c5cccnn5)n4)CCC3)cc2)cn1 |  |
| 310 nM | Nc1ncc(-c2ccc(C3(c4noc(-c5cocn5)n4)CCC3)cc2)cn1 |  |
| > 5000 nM | Cn1cc(-c2nc(Cc3ccc(-c4cnc(N)nc4)cc3)no2)cn1 | IC50 [8]: > 1000 nM |
| > 5000 nM | Nc1ncc(-c2ccc(C3(c4noc(-c5cnn(CC(=O)O)c5)n4)CCC3)cc2)cn1 | IC50 [8]: 18 nM |
| 14 nM | CN(C)CCn1cc(-c2nc([C@@](C)(c3ccc(-c4cnc(N)nc4)cc3)C3CC3)no2)cn1 | inhibition at 11 µM (hERG (KCNH2)): 31%; hepatic extraction ratio at 1 h, 1 µM [9]: 0.4; solubility thermodynamic at 24 h [2]: > 1100 µg/mL; IC50 (Cytochrome P450 2C9 [3]): > 30000 nM; IC50 (Cytochrome P450 3A4 [4]): > 30000 nM; IC50 (Cytochrome P450 2D6 [5]): 10000 nM |
| 30 nM | CNc1ncc(-c2ccc([C@](C)(c3noc(-c4cnn(CC(=O)N(C)C)c4)n3)C3CC3)cc2)cn1 | IC50 [8]: 2.9 nM |
| 2700 nM | Nc1ncc(-c2ccc(C3(c4noc(-c5nc[nH]n5)n4)CCC3)cc2)cn1 |  |
|  | COCCn1cc(-c2nc(C3(c4ccc(-c5cnc(N)nc5)cc4)CCC3)no2)cn1 | solubility thermodynamic at 24 h [2]: 9.3 µg/mL (≈ 22.3 µM) |

| IC50 [1] | SMILES | further results |
| --- | --- | --- |
| 360 nM | Nc1ncc(-c2ccc(C3(c4noc(-c5cnccn5)n4)CCC3)cc2)cn1 |  |
| 3200 nM | Cn1cc(-c2nc([C@](C)(c3ccc(-c4cnc(N)nc4)cc3)C3CCC3)no2)cn1 |  |
| 47 nM | CN(C)CCn1cc(-c2nc(C3(c4ccc(-c5cnc(N)nc5)cc4)CCC3)no2)cn1 | inhibition (INH) (Cytochrome P450 3A4 [10]): Not Active; solubility thermodynamic at 24 h [2]: 270 µg/mL (≈ 627 µM); IC50 (Cytochrome P450 2C9 [3]): 7000 nM; IC50 (Cytochrome P450 2D6 [5]): 10000 nM |
| 1000 nM | CCNc1ncc(-c2ccc(C(C)(c3noc(-c4cnn(CC(=O)N(C)C)c4)n3)C3CC3)cc2)cn1 (racemic) |  |
| 93 nM | Cn1cc(-c2nc(C(C)(C)c3ccc(-c4cnc(N)nc4)cc3)no2)cn1 |  |
|  | Cn1cc(-c2nc(C3(c4ccc(-c5cnc(N)nc5)cc4)CCC3)no2)cn1 | solubility thermodynamic at 24 h [2]: 0.03 µg/mL (≈ 0.0803 µM) |
| 350 nM | Cn1cc(-c2nc([C@](C)(c3ccc(-c4cnc(N)nc4)cc3)C3CC3)no2)cn1 |  |
| 110 nM | Nc1ncc(-c2ccc(C3(c4noc(-c5cn[nH]c5)n4)CCC3)cc2)cn1 | solubility thermodynamic at 24 h [2]: 0.4 µg/mL (≈ 1.11 µM) |
| 270 nM | Nc1ncc(-c2ccc(C3(c4noc(-c5c[nH]cn5)n4)CCC3)cc2)cn1 |  |
| 340 nM | Nc1ncc(-c2ccc(C3(c4noc(-c5cncnc5)n4)CCC3)cc2)cn1 |  |
| 160 nM | Nc1ncc(-c2ccc(C3(c4noc(-c5cc[nH]n5)n4)CCC3)cc2)cn1 |  |
| 15 nM | Cn1cc(-c2nc([C@@](C)(c3ccc(-c4cnc(N)nc4)cc3)C3CC3)no2)cn1 |  |
| 240 nM | NCCn1cc(-c2nc(C3(c4ccc(-c5cnc(N)nc5)cc4)CCC3)no2)cn1 |  |
| 240 nM | Nc1ncc(-c2ccc(C3(c4noc(-c5ccnnc5)n4)CCC3)cc2)cn1 |  |
| 2200 nM | Cn1cc(-c2nc(C3(c4ccc(-c5cnc(N)nc5)cc4)CC3)no2)cn1 |  |
| 1500 nM | Cn1cc(-c2nc(C3(c4ccc(-c5cnc(N)nc5)cc4)CC(C)(C)C3)no2)cn1 |  |
| 820 nM | Nc1ncc(-c2ccc(C3(c4noc(-c5ccncn5)n4)CCC3)cc2)cn1 |  |
| 20 nM | CC(C)(O)Cn1cc(-c2nc([C@@](C)(c3ccc(-c4cnc(N)nc4)cc3)C3CC3)no2)cn1 | IC50 [11]: 1500 nM; inhibition at 11 µM (hERG (KCNH2)): 16%; hepatic extraction ratio at 1 h, 1 µM [9]: 0.24; IC50 [8]: 2.1 nM; solubility thermodynamic at 24 h [2]: 32 µg/mL (≈ 71.8 µM); IC50 (Cytochrome P450 2C9 [3]): 4000 nM; IC50 (Cytochrome P450 3A4 [4]): > 30000 nM; IC50 (Cytochrome P450 2D6 [5]): > 30000 nM |
| > 5000 nM | Nc1ncc(-c2ccc(C3(c4noc(-c5ccc[nH]c5=O)n4)CCC3)cc2)cn1 |  |

| SMILES | IC50 [1] | further results |
| --- | --- | --- |
| CC(C)C(C)(c1ccc(-c2cnc(N)nc2)cc1)c1noc(-c2cnn(C)c2)n1 (racemic) | 46 nM |  |
| CN(C)C(=O)Cn1cc(-c2nc([C@@](C)(c3ccc(-c4cnc(N)cn4)cc3)C3CC3)no2)cn1 | 73 nM |  |
| CC(C)[C@](C)(c1ccc(-c2cnc(N)nc2)cc1)c1noc(-c2cnn(C)c2)n1 | 33 nM |  |
| CC(C)[C@@](C)(c1ccc(-c2cnc(N)nc2)cc1)c1noc(-c2cnn(C)c2)n1 | 360 nM |  |
